Tests used:
GST-Pin1 = GST-Pin1 (Homo sapiens, UniProt Q13526); experiment: Competitive fluorescence polarization; format: binding; details: 14 h incubation with recombinant full-length Pin1
Procedure, shortened: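 GST-Pin1 (250 nM) preincubated 14 h at 4 °C with compound and 5 nM N-terminal fluorescein-labelled peptide probe (Bth-D-pThr-Pip-Nal). Buffer: 10 mM HEPES, 10 mM NaCl, 1% glycerol pH 7.4, 10 µg ml-1 BSA, 0.01% Tween-20, 1 mM DTT. Ki calculated from probe concentration, 85% probe bound and Pin1 concentration. Kinact from dose- and time-dependent runs. n = 3 samples ± s.e.m.; 2 experiments.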

Pin1 = experiment: Live cell competition pulldown; format: cell-based; details: PATU-8988T or HCT116 cells, 5 h
Procedure, shortened: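 2.5 million cells per 10-cm plate, dosed next day with DMSO or test compound (5 h, or as indicated). Cells washed in cold PBS, scraped and lysed in HEPES pH 7.4/NP-40 buffer with TCEP. Lysate (500 µg) incubated with desthiobiotin probe (1 µM, 1 h, 4 °C), then streptavidin agarose (1.5 h, 4 °C). Pin1 pulldown detected by immunoblot.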

PATU-8988T WT Pin1 cells = experiment: 3D Matrigel dome antiproliferative assay; format: cell-based; details: 1 μM, 9-day treatment
Procedure, shortened: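 1,000 cells per Matrigel dome, one dome per well, left 15 min at 37 °C to solidify. Medium with test compound renewed every 3 days. After 9 days, 3D CellTiter-Glo was added and the plate shaken 1 h at room temperature before reading luminescence. n = 9 biological replicates per condition.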

PATU-8988T cells = experiment: Cell cycle analysis; format: cell-based; details: 2.5 μM, 4 days
Procedure, shortened: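 PATU-8988T cells treated 4 days with DMSO (0.1%), test compound or a non-covalent analogue (each 2.5 µM), with medium replaced on day 3; run in triplicate or more. Pulsed with 10 µM BrdU for 1 h, then fixed in 70% ethanol and denatured in 2 M HCl/0.5% Triton X-100 (30 min, RT). Neutralised with 0.1 M Na2B4O7 pH 8.5 and stained overnight at 4 °C with anti-BrdU-FITC. Counterstained with propidium iodide plus RNase A (each 50 µg ml-1) and analysed by FACS.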

Sequence of GST-Pin1 (Q13526 whole entry): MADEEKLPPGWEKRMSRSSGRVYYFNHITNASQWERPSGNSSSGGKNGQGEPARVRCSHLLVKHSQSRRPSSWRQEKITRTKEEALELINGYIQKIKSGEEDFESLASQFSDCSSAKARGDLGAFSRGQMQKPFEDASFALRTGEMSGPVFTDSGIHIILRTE

## CC(=O)N(CC(C)(C)C)C1CCS(=O)(=O)C1 (stereo not shown) [Sulfopin-AcA]
GST-Pin1
  competition in FP assay: inactive
Pin1
  competition of Pin1 pulldown by DTB probe: unable to outcompete Pin1 pulldown
PATU-8988T WT Pin1 cells
  antiproliferative activity in 3D Matrigel domes: showed no effect in any of the tested systems
PATU-8988T cells
  cells in S phase: did not show this effect

Source: article PMC9119696 (Nature chemical biology, 2021)
